The record followed here is ChEMBL document CHEMBL1146764, “Synthesis and evaluation of novel 1,4-naphthoquinone derivatives as antiviral, antifungal and anticancer agents” (2004).

For one test, the system named is Trichophyton benhamiae. Put plainly: Minimum inhibitory concentration towards Trichophyton mentagrophytes. The format is functional, Trichophyton mentagraphytes.
The test system of a further test is Aspergillus fumigatus. Briefly: Minimum inhibitory concentration towards Aspergillus fumigatus. The format is functional.
In test [1] the test system is Cryptococcus neoformans. Briefly: Minimum inhibitory concentration towards Cryptococcus neoformans. It counts as functional.
In test [2] the test system is Candida albicans. Put plainly: Minimum inhibitory concentration towards Candida albicans. The format is functional.
Another test concerns Microsporum canis. Put plainly: Minimum inhibitory concentration towards Microsporum canis. The format is functional.
The next test has as its system Staphylococcus aureus. Briefly: Minimum inhibitory concentration towards Staphylococcus aureus. The format is functional.
Test [3] relates to Agrobacterium tumefaciens. Put plainly: Minimum inhibitory concentration towards Agrobacterium tumefaciens. It counts as functional.
The next test deals with Klebsiella pneumoniae. Put plainly: Minimum inhibitory concentration towards Klebsiella pneumoniae. It counts as functional.
In a further test the test system is Pseudomonas aeruginosa. Briefly: Minimum inhibitory concentration towards Pseudomonas aeruginosa. It counts as functional.
The test system of test [4] is Candida albicans. Put plainly: Minimum inhibitory concentration towards C. albicans; value ranges from 7.8-7.9 ug/mL. It counts as functional, organism-based.
Test [5] concerns Cryptococcus neoformans. Briefly: Minimum inhibitory concentration towards C. neoformans; value ranges from 3.5-3.9 ug/mL. The format is functional, organism-based.
The subject of another test is Influenza A virus. Put plainly: In vitro antiviral activity of compound against Influenza-A virus. It counts as functional.
The test system of test [6] is Rattus norvegicus. Put plainly: Number of survivors out of 4 rats treated at 10 mg/kg. The format is functional. In a few lines:
(§1)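 Lymphoid leukaemia P 388 in rats, four animals per group, given 10 mg/kg. Survivors counted. Activity expressed as T/C (%) of treated versus control.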

The test system of test [7] is Rattus norvegicus. Briefly: Anticancer activity against lymphoid leukemia P388 in rats at a dose of 10 mg/kg. It counts as functional. In a few lines:
as §1

The subject of test [8] is Rattus norvegicus. Put plainly: Number of survivors out of 6 rats treated at 6.25 mg/kg. It counts as functional. In a few lines: (§2)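 Lymphoid leukaemia L-1210 in rats, six animals per dose group, doses 1.56–25 mg/kg. Survivors counted per group. T/C (%) compares a tumour evaluation parameter in treated versus control animals.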
In test [9] the test system is Rattus norvegicus. Briefly: Number of survivors out of 6 rats treated at 1.56 mg/kg. The format is functional. In a few lines: as §2
The subject of test [10] is Rattus norvegicus. Briefly: Number of survivors out of 6 rats treated at 3.12 mg/kg. It counts as functional. In a few lines: as §2
The subject of test [11] is Rattus norvegicus. Briefly: Anticancer activity against Lymphoid Leukemia L-1210 in rats at dose of 6.25 mg/kg. The format is functional. In a few lines:
as §2

For test [12], the system named is Rattus norvegicus. Put plainly: Anticancer activity against Lymphoid Leukemia L-1210 in rats at dose of 1.56 mg/kg. The format is functional. In a few lines:
as §2

The subject of test [13] is Rattus norvegicus. Put plainly: Anticancer activity against Lymphoid Leukemia L-1210 in rats at dose of 3.12 mg/kg. It counts as functional. In a few lines: as §2
Test [14] has as its system Rattus norvegicus. Put plainly: Number of survivors out of 6 rats treated at 25 mg/kg. It counts as functional. In a few lines:
as §2

The subject of test [15] is Rattus norvegicus. Briefly: Number of survivors out of 6 rats treated at 12.5 mg/kg. It counts as functional.
Test [16] concerns Rattus norvegicus. Briefly: Anticancer activity against Lymphoid Leukemia L-1210 in rats at dose of 12.5 mg/kg. It counts as functional.
The subject of test [17] is Rattus norvegicus. Briefly: Anticancer activity against Lymphoid Leukemia L-1210 in rats at dose of 25.0 mg/kg; Toxic. The format is functional, organism-based. Also noted: dose 25 mg/kg.

Converted amounts (≈) assume the structure as drawn.

As a reminder, the MIC is the least concentration at which growth counts as inhibited. A high value points to a less susceptible organism. In the case of `O=C(O)CCCSC1=CC(=O)c2c(Cl)ccc(O)c2C1=O`, the MIC was 25 µg/mL (≈ 76.5 µM) with Trichophyton benhamiae; > 50 µg/mL with Aspergillus fumigatus; > 50 µg/mL in the test with Cryptococcus neoformans [1]; > 50 µg/mL with Candida albicans [2]; > 50 µg/mL against Microsporum canis.
With `O=C(O)c1ccccc1SC1=CC(=O)c2c(Cl)ccc(O)c2C1=O`, the minimal inhibitory concentration (MIC) with Staphylococcus aureus is > 50 µg/mL; in the test with Trichophyton benhamiae, 25 µg/mL (≈ 69.3 µM); in test [3] it was > 50 µg/mL; in the test on Aspergillus fumigatus it was > 50 µg/mL; in the test on Cryptococcus neoformans [1], > 50 µg/mL; against Candida albicans [2] it was > 50 µg/mL. The minimal inhibitory concentration (MIC) in the test with Klebsiella pneumoniae is 25 µg/mL (≈ 69.3 µM); in the test on Pseudomonas aeruginosa it was 50 µg/mL (≈ 139 µM); against Microsporum canis, > 50 µg/mL.
Turning to NYSTATIN, the minimum inhibitory concentration (MIC) is 7.9 µg/mL against Candida albicans [4] and 3.9 µg/mL in the test with Cryptococcus neoformans [5].
On to `Clc1ccc(COC(Cn2ccnc2)c2ccc(Cl)cc2Cl)c(Cl)c1` (stereo not drawn) [MICONAZOLE], for which the minimum inhibitory concentration (MIC) was < 0.78 µg/mL in the test on Trichophyton benhamiae; 12.5 µg/mL (≈ 30 µM) in the test with Aspergillus fumigatus; 12.5 µg/mL (≈ 30 µM) in the test with Cryptococcus neoformans [1]; 25 µg/mL (≈ 60.1 µM) against Candida albicans [2]; < 0.78 µg/mL in the test on Microsporum canis.
As usually defined, the Inhibition is the share of the control response that was lost under treatment. A higher Inhibition goes with strong suppression. As to `O=C1C(=O)c2ccccc2C(O)=C1Sc1ccccc1`, the minimal inhibitory concentration (MIC) in the test on Trichophyton benhamiae is 6.25 µg/mL (≈ 22.1 µM); with Aspergillus fumigatus, > 50 µg/mL; against Cryptococcus neoformans [1] it was > 50 µg/mL; in the test with Candida albicans [2] it was 25 µg/mL (≈ 88.6 µM); against Microsporum canis, 25 µg/mL (≈ 88.6 µM). For the same compound, in the test on Influenza A virus, the Inhibition came out at 50%.
As to GENTAMICIN, the minimal inhibitory concentration (MIC) with Staphylococcus aureus was 0.78 µg/mL; with Klebsiella pneumoniae it was 0.39 µg/mL; in the test on Pseudomonas aeruginosa, 0.78 µg/mL.
For `O=C1C=C(Sc2ccccc2)C(=O)c2ccccc21`, the MIC with Staphylococcus aureus was 25 µg/mL (≈ 93.9 µM); in the test with Trichophyton benhamiae it was < 0.78 µg/mL; in test [3] it was > 50 µg/mL; in the test with Aspergillus fumigatus it was 25 µg/mL (≈ 93.9 µM); in the test with Cryptococcus neoformans [1], 1.56 µg/mL (≈ 5.86 µM); against Candida albicans [2] it was 12.5 µg/mL (≈ 46.9 µM). Moreover, the MIC in the test on Klebsiella pneumoniae is > 50 µg/mL; with Pseudomonas aeruginosa, > 50 µg/mL; against Microsporum canis, < 0.98 µg/mL.
With `O=C(O)CCCSC1=CC(=O)c2c(O)ccc(O)c2C1=O`, the MIC against Staphylococcus aureus is > 50 µg/mL; in the test on Trichophyton benhamiae, 3.12 µg/mL (≈ 10.1 µM); in [3] it was 12.5 µg/mL (≈ 40.5 µM); against Aspergillus fumigatus, > 50 µg/mL; in the test with Cryptococcus neoformans [1], 1.56 µg/mL (≈ 5.06 µM); in the test on Candida albicans [2], 3.12 µg/mL (≈ 10.1 µM). Moreover, the MIC against Klebsiella pneumoniae is 50 µg/mL (≈ 162 µM); against Pseudomonas aeruginosa, > 50 µg/mL; in the test with Microsporum canis, 3.12 µg/mL (≈ 10.1 µM).
For the compound `O=C1C=CC(=O)C(Sc2ccccc2C(=O)O)=C1`, the minimal inhibitory concentration (MIC) in the test with Staphylococcus aureus was > 50 µg/mL; in the test with Trichophyton benhamiae, > 50 µg/mL; in [3] it was > 50 µg/mL; with Aspergillus fumigatus, > 50 µg/mL; against Cryptococcus neoformans [1] it was 50 µg/mL (≈ 192 µM); in the test with Candida albicans [2] it was > 50 µg/mL. The results for the minimal inhibitory concentration (MIC) against Klebsiella pneumoniae, against Pseudomonas aeruginosa and in the test with Microsporum canis were 25 µg/mL (≈ 96.1 µM), 25 µg/mL (≈ 96.1 µM) and > 50 µg/mL, respectively.
What is called T/C is the ratio of treated to control. Take `NC(=O)CCSC1=CC(=O)c2ccccc2C1=O`: the Survivors in the test with Rattus norvegicus [6] worked out at 4. The T/C in the test on Rattus norvegicus [7] is given as 49%.
For the compound `O=C1C=C(SCCC(=O)N2CCCCC2)C(=O)c2ccccc21`, in the test with Rattus norvegicus [6], the Survivors is on record as 4. The same compound displayed a T/C in the test with Rattus norvegicus [7] of 30%.
For the compound `O=C1C(Sc2cccc3ccccc23)=C(Sc2cccc3ccccc23)C(=O)c2ccccc21`, the minimal inhibitory concentration (MIC) against Staphylococcus aureus was 50 µg/mL (≈ 105 µM); in test [3] it was > 50 µg/mL; against Klebsiella pneumoniae, > 50 µg/mL; against Pseudomonas aeruginosa, > 50 µg/mL.
Regarding `C[C@@H]1[C@H](O)[C@@H](C)/C=C/C=C/C=C/C=C/C=C/C=C/C=C/[C@H](O[C@@H]2O[C@H](C)[C@@H](O)[C@H](N)[C@@H]2O)C[C@@H]2O[C@](O)(C[C@@H](O)C[C@@H](O)[C@H](O)CC[C@@H](O)C[C@@H](O)CC(=O)O[C@H]1C)C[C@H](O)[C@H]2C(=O)O` [AMPHOTERICIN B], the MIC was 1.56 µg/mL (≈ 1.69 µM) in the test with Trichophyton benhamiae, 0.78 µg/mL (≈ 0.844 µM) in the test on Cryptococcus neoformans [1], 0.39 µg/mL (≈ 0.422 µM) against Candida albicans [2] and 1.56 µg/mL (≈ 1.69 µM) with Microsporum canis.
On to `O=C1C(Sc2ccccc2)=C(Sc2ccccc2)C(=O)c2c(Cl)ccc(O)c21`, for which the MIC in the test on Trichophyton benhamiae is > 50 µg/mL; in the test with Aspergillus fumigatus it was 50 µg/mL (≈ 118 µM); against Cryptococcus neoformans [1] it was > 50 µg/mL; in the test on Candida albicans [2], > 50 µg/mL; against Microsporum canis it was 50 µg/mL (≈ 118 µM).
On to `O=C(O)CCCSC1=CC(=O)c2ccccc2C1=O`, for which the MIC was 12.5 µg/mL (≈ 45.2 µM) in the test on Staphylococcus aureus; 25 µg/mL (≈ 90.5 µM) with Trichophyton benhamiae; > 50 µg/mL against Aspergillus fumigatus; > 50 µg/mL with Cryptococcus neoformans [1]; > 50 µg/mL with Candida albicans [2]; 50 µg/mL (≈ 181 µM) against Klebsiella pneumoniae. The MIC in the test on Microsporum canis is > 50 µg/mL. Further, the Survivors with Rattus norvegicus [8], in the test with Rattus norvegicus [9] and with Rattus norvegicus [10] was 6 each time. For the same compound, the T/C in the test with Rattus norvegicus [11] stood at 100%; with Rattus norvegicus [12], 89%; in the test with Rattus norvegicus [13] it was 96%.
For `O=C1C(Sc2cccc3ccccc23)=C(Sc2cccc3ccccc23)C(=O)c2c(Cl)ccc(O)c21`, the MIC in the test on Trichophyton benhamiae was 50 µg/mL (≈ 95.2 µM); against Aspergillus fumigatus it was > 50 µg/mL; against Cryptococcus neoformans [1], > 50 µg/mL; against Candida albicans [2], 50 µg/mL (≈ 95.2 µM); against Microsporum canis, > 50 µg/mL.
`O=C(O)CCSC1=CC(=O)c2c(O)ccc(O)c2C1=O`: the Inhibition in the test with Influenza A virus is 52%.
As to `O=C1C=CC(=O)c2c1c(O)c1sc3ccccc3c(=O)c1c2O`, the minimal inhibitory concentration (MIC) was 25 µg/mL (≈ 77.1 µM) in the test on Trichophyton benhamiae; > 50 µg/mL with Aspergillus fumigatus; > 50 µg/mL in the test with Cryptococcus neoformans [1]; > 50 µg/mL against Candida albicans [2]; > 50 µg/mL with Microsporum canis.
Take `O=C(O)CCSC1=CC(=O)c2ccccc2C1=O`: the MIC against Staphylococcus aureus is 12.5 µg/mL (≈ 47.7 µM); in [3], 25 µg/mL (≈ 95.3 µM); with Klebsiella pneumoniae, 50 µg/mL (≈ 191 µM); against Pseudomonas aeruginosa, 12.5 µg/mL (≈ 47.7 µM). Further, the Survivors was 6 with Rattus norvegicus [8], 1 in the test with Rattus norvegicus [14] and 6 in the test on Rattus norvegicus [15]. Besides, the results for the T/C in the test with Rattus norvegicus [16], in the test with Rattus norvegicus [11] and in the test with Rattus norvegicus [17] were 110%, 115% and “Toxic”, respectively.
